Measured values as given in ChEMBL document CHEMBL5649170, “Sustained microglial depletion with CSF1R inhibitor impairs parenchymal plaque development in an Alzheimer's disease model” (Nat Commun, 2019).
The source made the active and inactive calls. The rule behind the calls is not given here.

Assays:
[1] = biological target: Rho-associated protein kinase 1 (Homo sapiens, UniProt Q13464); experiment: Inhibition of ROCK1 (unknown origin)
[2] = Toxicity in wildtype mouse assessed as time in platform zone at 1200 ppm administered as rodent chow for 10 to 24 weeks by Morris water maze test (reference value: 0 to 2.7 sec); details: in vivo, po, time 10-24 weeks
[3] = Toxicity in wildtype mouse assessed as number of open arm entries at 1200 ppm administered as rodent chow for 10 to 24 weeks by Elevated plus maze test (reference value: 7 to 29); details: in vivo, po, time 10-24 weeks
[4] = Ratio of drug concentration in brain to plasma in mouse at 300 ppm administered as rodent chow for 14 days; type: ADME, cell-free; details: route po, time 14 day, read-out: BPR
[5] = biological target: AMP-activated protein kinase (AMPK) alpha-1/beta-1/gamma-1 (Homo sapiens, UniProt P54619+Q13131+Q9Y478); experiment: Inhibition of AMPK_A1/B1/G1 (unknown origin); type: protein-complex assay
[6] = biological target: Megakaryocyte-associated tyrosine-protein kinase (Homo sapiens, UniProt P42679); experiment: Inhibition of MATK (unknown origin)
Chain of Megakaryocyte-associated tyrosine-protein kinase (P42679 whole entry): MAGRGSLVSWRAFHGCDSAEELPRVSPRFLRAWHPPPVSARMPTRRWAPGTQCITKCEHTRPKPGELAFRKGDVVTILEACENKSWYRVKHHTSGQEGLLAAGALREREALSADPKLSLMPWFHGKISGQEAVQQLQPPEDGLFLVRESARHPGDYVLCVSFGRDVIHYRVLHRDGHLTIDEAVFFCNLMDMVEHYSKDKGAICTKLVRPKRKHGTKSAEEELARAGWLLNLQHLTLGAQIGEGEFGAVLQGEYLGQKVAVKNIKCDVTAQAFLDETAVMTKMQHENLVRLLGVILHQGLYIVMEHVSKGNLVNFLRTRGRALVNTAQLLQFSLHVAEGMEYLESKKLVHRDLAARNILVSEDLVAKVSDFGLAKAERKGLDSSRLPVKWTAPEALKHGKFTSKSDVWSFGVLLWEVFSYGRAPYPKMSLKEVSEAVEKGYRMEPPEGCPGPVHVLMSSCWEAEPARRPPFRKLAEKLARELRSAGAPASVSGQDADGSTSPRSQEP

[7] = biological target: Tyrosine-protein kinase Mer (Homo sapiens, UniProt Q12866); experiment: Inhibition of MERTK (unknown origin)
[8] = biological target: Ephrin type-B receptor 2 (Homo sapiens, UniProt P29323); experiment: Inhibition of EPHB2 (unknown origin)
[9] = biological target: Serine/threonine-protein kinase PLK2 (Homo sapiens, UniProt Q9NYY3); experiment: Inhibition of PLK2 (unknown origin)
[10] = tested on: Mus musculus; experiment: Prevention of Itgam gene upregulation in 5XFAD mouse hippocampus at 1200 ppm administered as rodent chow starting from 1.5 months and measured after 7 months by Nanostring analysis; type: functional, tissue-based; details: route po, time 5.5 months
[11] = tested on: Mus musculus; experiment: Antialzheimer activity in 5XFAD mouse assessed as number of This-S positive cells per FOV in somatosensory cortex at 1200 ppm administered as rodent chow starting from 1.5 months to 4 months followed by compound removal and measured after 1 months by immunolabelling based confocal microscopic analysis (reference value: 34 to 79); type: functional; details: route po, time 2.5 months, 1825 h
Method in brief: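 For the repopulation paradigm, 5xFAD mice ate 1200 ppm PLX5622 chow from 1.5 to 4 months of age. Inhibitor chow was then withdrawn, and brains were examined one month later. Sections were stained with Thio-S and immunolabeled for IBA1, then analysed by confocal microscopy in cortical regions.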

[12] = tested on: Mus musculus; experiment: Antialzheimer activity in 5XFAD mouse assessed as average speed at 1200 ppm administered as rodent chow for 10 to 24 weeks by Open field test (reference value: 0.024 to 0.076 meter/s); type: functional; details: route po, time 10-24 weeks
[13] = Effect on Cx3cr1 gene expression in wild type mouse hippocampus at 1200 ppm administered as rodent chow starting from 1.5 months and measured after 7 months by RNA-Seq analysis (reference value: 9.911 to 12.014 RPKM); type: functional; details: route po, time 5.5 months, 4015 h
[14] = Effect on Cx3cr1 gene expression in wild type mouse thalamus at 1200 ppm administered as rodent chow starting from 1.5 months and measured after 7 months by RNA-Seq analysis (reference value: 10.263 to 12.137 RPKM); type: functional; details: route po, time 5.5 months, 4015 h
[15] = tested on: Mus musculus; experiment: Prevention of Tgfb1 gene upregulation in 5XFAD mouse hippocampus at 1200 ppm administered as rodent chow starting from 1.5 months and measured after 7 months by Nanostring analysis; type: functional, tissue-based; details: route po, time 5.5 months
[16] = biological target: Serine/threonine-protein kinase MRCK beta (Homo sapiens, UniProt Q9Y5S2); experiment: Inhibition of CDC42_BPB (unknown origin)
[17] = tested on: Mus musculus; experiment: Antialzheimer activity in 5XFAD mouse assessed as iron reactivity by measuring hemosiderin intensity of prussian blue staining in thalamus at 1200 ppm administered as rodent chow starting from 1.5 months and measured after 7 months by confocal microscopic analysis (reference value: 0.39 to 3.131 a.u.); type: functional; details: route po, time 5.5 months, 4015 h
Method in brief: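 Wild-type or 5xFAD mice fed PLX5622 (1200 ppm) in AIN-76A chow from 1.5 months of age, examined in 4- and 7-month-old cohorts. Brain sections stained with a Prussian blue kit per kit instructions to detect iron deposits (microbleeds).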

[18] = biological target: Protein kinase C eta type (Homo sapiens, UniProt P24723); experiment: Inhibition of PRKCH (unknown origin)
Chain of Protein kinase C eta type (P24723 whole entry): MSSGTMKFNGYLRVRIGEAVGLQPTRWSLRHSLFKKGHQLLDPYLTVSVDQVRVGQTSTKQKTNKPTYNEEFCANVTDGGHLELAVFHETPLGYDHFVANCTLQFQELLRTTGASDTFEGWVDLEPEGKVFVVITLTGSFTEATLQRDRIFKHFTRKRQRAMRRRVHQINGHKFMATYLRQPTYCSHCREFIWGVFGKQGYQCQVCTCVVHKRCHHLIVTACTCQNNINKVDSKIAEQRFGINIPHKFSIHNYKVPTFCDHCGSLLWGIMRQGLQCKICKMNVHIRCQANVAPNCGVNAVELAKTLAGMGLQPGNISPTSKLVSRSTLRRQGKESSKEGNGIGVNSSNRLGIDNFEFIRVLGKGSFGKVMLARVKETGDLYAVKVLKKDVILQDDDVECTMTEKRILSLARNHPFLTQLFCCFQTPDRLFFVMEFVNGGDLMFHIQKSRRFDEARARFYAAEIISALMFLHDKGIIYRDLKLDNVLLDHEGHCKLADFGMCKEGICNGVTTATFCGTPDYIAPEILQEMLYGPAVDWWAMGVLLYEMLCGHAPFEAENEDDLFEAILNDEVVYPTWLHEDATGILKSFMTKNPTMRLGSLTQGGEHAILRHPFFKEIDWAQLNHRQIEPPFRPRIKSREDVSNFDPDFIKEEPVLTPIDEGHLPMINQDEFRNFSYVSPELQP

[19] = biological target: SRSF protein kinase 1 (Homo sapiens, UniProt Q96SB4); experiment: Inhibition of SRPK1 (unknown origin)
Chain of SRSF protein kinase 1 (Q96SB4 whole entry): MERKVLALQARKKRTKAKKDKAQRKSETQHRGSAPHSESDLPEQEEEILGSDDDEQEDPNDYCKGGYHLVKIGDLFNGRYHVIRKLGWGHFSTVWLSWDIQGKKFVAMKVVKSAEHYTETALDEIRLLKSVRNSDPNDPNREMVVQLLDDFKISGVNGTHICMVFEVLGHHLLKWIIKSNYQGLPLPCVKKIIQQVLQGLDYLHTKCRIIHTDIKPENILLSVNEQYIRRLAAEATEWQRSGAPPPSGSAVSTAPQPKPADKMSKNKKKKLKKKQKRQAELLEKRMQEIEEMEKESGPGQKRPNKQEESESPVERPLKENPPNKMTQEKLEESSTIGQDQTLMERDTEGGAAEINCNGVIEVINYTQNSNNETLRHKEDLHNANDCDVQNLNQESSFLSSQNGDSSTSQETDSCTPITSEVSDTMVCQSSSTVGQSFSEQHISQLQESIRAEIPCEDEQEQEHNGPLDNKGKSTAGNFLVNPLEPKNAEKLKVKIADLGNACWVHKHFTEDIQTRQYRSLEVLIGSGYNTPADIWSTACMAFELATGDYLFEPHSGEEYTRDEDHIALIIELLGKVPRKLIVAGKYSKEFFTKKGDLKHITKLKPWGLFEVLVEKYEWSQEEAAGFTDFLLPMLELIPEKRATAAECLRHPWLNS

[20] = Effect on Clec7a gene expression in 5XFAD mouse hippocampus at 1200 ppm administered as rodent chow starting from 1.5 months and measured after 7 months by RNA-Seq analysis (reference value: 4.246 to 7.511 RPKM); type: functional; details: route po, time 5.5 months, 4015 h
Method in brief: (§1)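 WT and 5xFAD mice were treated with 1200 ppm PLX5622 chow or control chow from 1.5 to 7 months of age. Brains were microdissected into cortex, hippocampus and thalamus, and RNA was extracted from tissue powder. Whole-transcriptome RNA-Seq libraries were sequenced, with n = 4 per group per region (48 samples).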

[21] = tested on: Mus musculus; experiment: Prevention of C1qa gene upregulation in 5XFAD mouse hippocampus at 1200 ppm administered as rodent chow starting from 1.5 months and measured after 7 months by Nanostring analysis; type: functional, tissue-based; details: route po, time 5.5 months
[22] = biological target: G protein-coupled receptor kinase 6 (Homo sapiens, UniProt P43250); experiment: Inhibition of GRK6 (unknown origin)
Chain of G protein-coupled receptor kinase 6 (P43250 whole entry): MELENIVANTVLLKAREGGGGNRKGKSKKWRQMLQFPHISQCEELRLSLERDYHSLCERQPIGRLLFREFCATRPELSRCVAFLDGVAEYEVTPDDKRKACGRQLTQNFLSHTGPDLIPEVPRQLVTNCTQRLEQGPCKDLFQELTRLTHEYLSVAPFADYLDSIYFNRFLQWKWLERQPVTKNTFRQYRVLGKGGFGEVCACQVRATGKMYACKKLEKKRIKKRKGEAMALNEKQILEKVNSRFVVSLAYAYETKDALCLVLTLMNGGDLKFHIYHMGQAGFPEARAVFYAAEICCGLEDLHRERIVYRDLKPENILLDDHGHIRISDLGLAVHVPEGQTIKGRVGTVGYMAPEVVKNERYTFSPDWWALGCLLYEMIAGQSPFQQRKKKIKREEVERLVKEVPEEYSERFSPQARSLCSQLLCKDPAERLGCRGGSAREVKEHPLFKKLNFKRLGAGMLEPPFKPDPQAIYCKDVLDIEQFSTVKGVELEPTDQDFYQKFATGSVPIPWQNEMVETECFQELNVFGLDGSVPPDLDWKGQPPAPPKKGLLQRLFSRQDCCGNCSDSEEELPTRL

[23] = biological target: Misshapen-like kinase 1 (Homo sapiens, UniProt Q8N4C8); experiment: Inhibition of MINK1 (unknown origin)
[24] = biological target: Casein kinase I isoform gamma-1 (Homo sapiens, UniProt Q9HCP0); experiment: Inhibition of CSNK1G1 (unknown origin)
Chain of Casein kinase I isoform gamma-1 (Q9HCP0 whole entry, canonical isoform): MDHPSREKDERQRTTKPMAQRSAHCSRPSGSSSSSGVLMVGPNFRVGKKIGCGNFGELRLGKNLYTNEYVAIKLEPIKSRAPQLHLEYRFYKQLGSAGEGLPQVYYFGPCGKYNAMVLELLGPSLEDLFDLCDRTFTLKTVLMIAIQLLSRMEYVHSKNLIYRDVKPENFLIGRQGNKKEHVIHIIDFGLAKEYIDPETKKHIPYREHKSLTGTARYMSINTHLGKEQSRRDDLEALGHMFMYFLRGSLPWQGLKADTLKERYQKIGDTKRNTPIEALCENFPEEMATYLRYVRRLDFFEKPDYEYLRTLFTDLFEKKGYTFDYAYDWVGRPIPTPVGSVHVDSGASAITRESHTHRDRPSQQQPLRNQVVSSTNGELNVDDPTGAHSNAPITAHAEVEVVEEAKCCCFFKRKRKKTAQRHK

[25] = Effect on Clec7a gene expression in wild type mouse thalamus at 1200 ppm administered as rodent chow starting from 1.5 months and measured after 7 months by RNA-Seq analysis (reference value: 0.095 to 0.586 RPKM); type: functional; details: route po, time 5.5 months, 4015 h; method in brief: as §1
[26] = tested on: Mus musculus; experiment: Effect on APP processing pathway in 5XFAD mouse assessed as PS1 protein signal intensity in cortex at 1200 ppm administered as rodent starting from 1.5 months and measured after 7 months (reference value: 64.603 to 143.235 %); type: functional; details: route po, time 5.5 months, 4015 h
[27] = biological target: Protein kinase C beta type (Homo sapiens, UniProt P05771); experiment: Inhibition of PRKCB1 (unknown origin)
[28] = tested on: Mus musculus; experiment: Antialzheimer activity in 5XFAD mouse assessed as pyroglutamte-3 immunoreactivity in thalamus at 1200 ppm administered as rodent chow for 24 weeks by immunolabeling based confocal microscopic analysis; type: functional, organism-based; details: route po
[29] = Effect on Itgax gene expression in 5XFAD mouse thalamus at 1200 ppm administered as rodent chow starting from 1.5 months and measured after 7 months by RNA-Seq analysis (reference value: 1.842 to 2.823 RPKM); type: functional; details: route po, time 5.5 months, 4015 h
[30] = tested on: Mus musculus; experiment: Effect on APP processing pathway in wildtype mouse assessed as C99 protein signal intensity in cortex at 1200 ppm administered as rodent starting from 1.5 months and measured after 7 months (reference value: 8.282 to 87.456 %); type: functional; details: route po, time 5.5 months, 4015 h
[31] = biological target: Serine/threonine-protein kinase TBK1 (Homo sapiens, UniProt Q9UHD2); experiment: Inhibition of TBK1 (unknown origin)
Chain of Serine/threonine-protein kinase TBK1 (Q9UHD2 whole entry): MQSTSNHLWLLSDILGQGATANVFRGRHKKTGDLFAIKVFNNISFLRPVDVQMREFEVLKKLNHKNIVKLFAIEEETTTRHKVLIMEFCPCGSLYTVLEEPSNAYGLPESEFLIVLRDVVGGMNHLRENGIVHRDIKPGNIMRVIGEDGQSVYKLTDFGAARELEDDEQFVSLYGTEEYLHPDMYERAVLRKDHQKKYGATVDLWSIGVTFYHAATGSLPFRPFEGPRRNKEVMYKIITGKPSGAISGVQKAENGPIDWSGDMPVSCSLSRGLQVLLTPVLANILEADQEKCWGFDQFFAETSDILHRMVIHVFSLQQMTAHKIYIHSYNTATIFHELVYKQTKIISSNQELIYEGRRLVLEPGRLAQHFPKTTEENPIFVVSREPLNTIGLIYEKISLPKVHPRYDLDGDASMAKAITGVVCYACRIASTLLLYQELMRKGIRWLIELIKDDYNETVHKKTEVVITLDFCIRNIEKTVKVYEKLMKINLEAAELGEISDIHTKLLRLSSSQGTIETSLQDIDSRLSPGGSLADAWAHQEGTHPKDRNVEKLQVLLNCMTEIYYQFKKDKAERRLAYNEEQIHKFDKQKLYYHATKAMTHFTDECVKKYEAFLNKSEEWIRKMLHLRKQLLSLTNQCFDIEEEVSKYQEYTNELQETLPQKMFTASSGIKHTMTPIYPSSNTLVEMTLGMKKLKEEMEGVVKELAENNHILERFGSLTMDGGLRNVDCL

[32] = Effect on Csf1r RPKM gene expression in wild type mouse thalamus at 1200 ppm administered as rodent chow starting from 1.5 months and measured after 7 months by RNA-Seq analysis (reference value: 19.596 to 21.371 RPKM); type: functional; details: route po, time 5.5 months, 4015 h

Chain of Rho-associated protein kinase 1 (Q13464 whole entry): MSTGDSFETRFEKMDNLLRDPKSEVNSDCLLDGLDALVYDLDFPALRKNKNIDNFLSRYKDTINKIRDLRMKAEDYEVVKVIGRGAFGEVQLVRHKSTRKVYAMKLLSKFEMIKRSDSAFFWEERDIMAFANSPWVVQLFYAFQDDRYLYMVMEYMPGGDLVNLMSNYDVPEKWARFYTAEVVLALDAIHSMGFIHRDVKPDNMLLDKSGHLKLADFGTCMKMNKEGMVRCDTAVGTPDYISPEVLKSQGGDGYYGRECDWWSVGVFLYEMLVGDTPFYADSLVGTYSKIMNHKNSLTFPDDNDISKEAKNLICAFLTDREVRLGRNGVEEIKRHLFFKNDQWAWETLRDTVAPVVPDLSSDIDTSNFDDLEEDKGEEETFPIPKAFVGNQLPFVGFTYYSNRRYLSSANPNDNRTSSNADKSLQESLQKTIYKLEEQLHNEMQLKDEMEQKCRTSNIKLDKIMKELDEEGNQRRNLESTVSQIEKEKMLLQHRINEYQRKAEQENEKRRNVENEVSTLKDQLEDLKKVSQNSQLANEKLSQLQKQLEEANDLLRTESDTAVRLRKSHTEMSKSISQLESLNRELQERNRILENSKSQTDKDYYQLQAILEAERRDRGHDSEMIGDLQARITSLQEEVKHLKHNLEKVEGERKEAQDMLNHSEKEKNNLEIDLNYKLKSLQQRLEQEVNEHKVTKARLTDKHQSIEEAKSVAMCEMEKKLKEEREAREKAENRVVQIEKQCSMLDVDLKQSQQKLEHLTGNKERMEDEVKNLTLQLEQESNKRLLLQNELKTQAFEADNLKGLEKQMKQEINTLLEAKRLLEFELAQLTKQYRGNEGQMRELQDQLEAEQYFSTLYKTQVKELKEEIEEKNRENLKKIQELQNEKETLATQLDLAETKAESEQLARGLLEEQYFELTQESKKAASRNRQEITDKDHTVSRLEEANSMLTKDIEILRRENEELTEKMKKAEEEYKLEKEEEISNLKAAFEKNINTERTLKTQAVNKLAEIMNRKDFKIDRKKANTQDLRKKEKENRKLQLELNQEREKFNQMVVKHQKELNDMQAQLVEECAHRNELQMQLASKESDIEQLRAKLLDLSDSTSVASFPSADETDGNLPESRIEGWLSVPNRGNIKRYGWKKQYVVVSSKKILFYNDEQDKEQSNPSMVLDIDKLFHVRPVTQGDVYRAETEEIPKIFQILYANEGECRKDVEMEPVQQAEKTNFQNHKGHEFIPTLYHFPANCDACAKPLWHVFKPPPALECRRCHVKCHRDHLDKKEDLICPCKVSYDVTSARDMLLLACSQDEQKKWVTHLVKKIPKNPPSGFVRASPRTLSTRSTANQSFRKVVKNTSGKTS

In the case of COc1ncc(F)cc1CNc1ccc(Cc2c[nH]c3ncc(C)cc23)c(F)n1 [PLX-5622], the IC50 [1] is reported as > 1000 nM, the Time [2] is reported as 0.4 s and the Activity [3] is reported as 6. For the same compound, the Kp at 336 h [4] was 0.22, the IC50 [5] was > 1000 nM and the IC50 [6] was > 1000 nM. The IC50 [7] was > 1000 nM, the IC50 [8] was > 1000 nM and the IC50 [9] was > 1000 nM. The Activity [10] was “Active”, the Activity [11] was 15 and the Activity [12] was 0.03 meter/s. The Activity [13] was 0.074 RPKM, the Activity [14] was 0.026 RPKM and the Activity [15] was “Active”. For the same compound, the IC50 [16] was > 1000 nM, the Flu intensity [17] was 0.1 a.u and the IC50 [18] was > 1000 nM. For the same compound, the IC50 [19] was > 1000 nM, the Activity [20] was 0.239 RPKM and the Activity [21] was “Active”. For the same compound, the IC50 [22] was > 1000 nM, the IC50 [23] was > 1000 nM and the IC50 [24] was > 1000 nM. The Activity [25] was 0 RPKM, the Activity [26] was 56.036% and the IC50 [27] was > 1000 nM. The Activity [28] was “Active”, the Activity [29] was 0.043 RPKM and the Activity [30] was 21.073%. The IC50 [31] was > 1000 nM and the Activity [32] was 0.064 RPKM.
